Structures are written as SMILES. The source made the active and inactive calls.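 Rule for the calls, unless noted: active = fluorescence slope after compound addition differing from the mean of all screened samples at 99.7% confidence, in either direction; inactive = the rest.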

Experiment [1] is described as follows: inhibitors of TNFa-induced NFkB p65 translocation, primary screen, imaging, HUVEC, MLSMR starter and 10KST1 sets (AID 438;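 active = inhibition above 20% together with a positive visual image hit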;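 note: compound added about 3h40 before a 20 min TNFalpha stimulation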;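 for inhibition: signal is the nuclear over cytoplasmic p65 intensity ratio per well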). The note with it: HUVEC TNFa-induced p65 nuclear translocation; cell count: measured here: nuclei count (cytotoxicity indicator), at 2.08 µM; inhibition: at 2 µM, stronger effect = higher value, 0% TNFa-plus-vehicle, 100% no-TNFa wells.
The nature of experiment [2]: inhibitors of E-selectin induction by TNFa, primary screen, imaging, HUVEC, immunofluorescence, MLSMR starter and 10KST1 sets (AID 487;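 active = visually confirmed hit in the image check and inhibition above 20%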;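 for inhibition: signal is fraction of cell area covered by stained E-selectin grains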;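 for nuclei count: 100% = median nuclei count of all wells on the same plate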). The note with it: HUVEC TNFalpha-induced E-selectin immunofluorescence imaging, at 2 µM; inhibition: stronger effect = higher value; nuclei count: measured here: cell number, toxicity.
Experiment [3] can be described thus: DUSP6 inhibitors restoring Erk phosphorylation by chemical complementation, primary imaging in DUSP6-transfected HeLa (AID 609;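 active = compounds giving at least 50% inhibition in the cell-based MKP-3 phosphatase rescue imaging test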;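 for inhibition: phospho-Erk level distribution per well compared with pooled transfected vehicle control wells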). The note with it: HeLa MKP-3 transfected, phospho-Erk imaging KS statistic, at 10 µM, cells stimulated with TPA for 15 min.
Experiment [4] has as its target Dual specificity protein phosphatase 6 (Homo sapiens) (UniProt Q16828). The description is as above. The conditions noted are these: HeLa MKP-3 transfected, phospho-Erk imaging KS statistic; at 10 µM; stronger effect = higher value; cells stimulated with TPA for 15 min.
The target of experiment [5] is Voltage-gated potassium channel subunit beta-2 (Rattus norvegicus) (UniProt P62483). In words: KvBeta enzyme negative modulators, primary screen, biochemical, NADPH fluorescence (AID 622;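 active = fluorescence slope higher than the sample average by over 3 SD, cut at about -0.22 in these data, passing the limit was not always enough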;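 note: slope of raw intensity against log time taken from 70 to 1610 s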). The note with it: recombinant KvBeta, 4-cyanobenzaldehyde reduction, at 10 µM, stronger effect = higher value.
The target is the same in experiment [6]. As to the kind of experiment: KvBeta positive modulators, primary screen, biochemical, NADPH fluorescence (AID 623;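 active = NADPH fluorescence slope more negative than the mean of all samples by about 3 SD, 99.7% confidence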;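 note: fluorescence intensity change per second fitted from 20 to 320 s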). The note with it: Recombinant KvBeta, NADPH fluorescence decrease slope, 10 min; at 10 µM; stronger effect = lower value.
Experiment [7] addresses Alpha-2C adrenergic receptor (Homo sapiens) (UniProt P18825). As to the kind of experiment: modulators of alpha2C/GIRK thallium flux, primary screen, cell-based, HEK293 alpha2C/GIRK1/2 (AID 624).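 Note: slope of fluorescence ratio to pre-addition baseline per second over 15 to 24 s.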 The conditions noted are these: thallium flux BTC fluorescence, at 10 µM, actives lie on both sides.
A short description of experiment [8]: inhibitors of larval lipid processing in zebrafish, primary screen, whole organism, PED6 fluorescence, gall bladder and intestine (AID 686;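 active = a full or partial loss of lipid-probe fluorescence in the fish gall bladder, intestine or both, judged by eye; inactive = no fluorescence loss, or compound toxic to the fish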;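 note: larvae 5 to 7 days old with five fish per well; signal comes from phospholipase A2 cleavage of quenched PED6 carried via bile; overnight exposure to compound and PED6 before scoring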). The conditions noted are these: Zebrafish larvae PED6 lipid processing, fluorescence scoring; screened at 20 µM (by protocol). An outline of the steps:
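System: live zebrafish larvae aged 5-7 days, whole organism; measure: graded gall bladder and intestinal fluorescence inhibition per well; incubation: overnight exposure; reagent: ingested quenched lipid PED6 at 100 nM; signal: By-eye fluorescence microscopy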

Experiment [9] in a line: inhibitors of Chlamydomonas gravitaxis, primary screen, whole organism, Chlamydomonas reinhardtii, WT vs cilia-less mutant, absorbance, 96-well (AID 463189;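 active = inhibition at or above 50% relative to wild type and mutant plate controls; inactive = inhibition below 50%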;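 note: 0% = wild type cc124 cells in DMSO and 100% = ciliumless bld1 mutant cells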). The conditions noted are these: OD600 absorbance, 2 days, at 10 µM, stronger effect = higher value.
[10] abbreviates: measured here: cell density z-score.
Where [11] appears, read: measured here: nuclear c-Myc green intensity z-score.
Where [12] appears, read: measured here: nuclear pErk red intensity z-score, stronger effect = higher value.

Sequence of Voltage-gated potassium channel subunit beta-2 (Rattus norvegicus) (P62483 whole entry, looked up): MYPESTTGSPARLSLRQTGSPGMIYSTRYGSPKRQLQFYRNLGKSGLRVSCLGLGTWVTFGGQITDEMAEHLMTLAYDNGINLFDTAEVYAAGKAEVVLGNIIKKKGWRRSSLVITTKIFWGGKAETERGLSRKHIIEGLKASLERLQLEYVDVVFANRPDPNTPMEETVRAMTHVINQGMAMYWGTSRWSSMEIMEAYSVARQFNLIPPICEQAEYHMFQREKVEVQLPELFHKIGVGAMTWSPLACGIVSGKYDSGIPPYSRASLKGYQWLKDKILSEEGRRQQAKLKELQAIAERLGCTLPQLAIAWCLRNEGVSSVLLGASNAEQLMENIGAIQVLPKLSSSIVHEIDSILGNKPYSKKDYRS
Sequence of Alpha-2C adrenergic receptor (Homo sapiens) (P18825 whole entry, looked up): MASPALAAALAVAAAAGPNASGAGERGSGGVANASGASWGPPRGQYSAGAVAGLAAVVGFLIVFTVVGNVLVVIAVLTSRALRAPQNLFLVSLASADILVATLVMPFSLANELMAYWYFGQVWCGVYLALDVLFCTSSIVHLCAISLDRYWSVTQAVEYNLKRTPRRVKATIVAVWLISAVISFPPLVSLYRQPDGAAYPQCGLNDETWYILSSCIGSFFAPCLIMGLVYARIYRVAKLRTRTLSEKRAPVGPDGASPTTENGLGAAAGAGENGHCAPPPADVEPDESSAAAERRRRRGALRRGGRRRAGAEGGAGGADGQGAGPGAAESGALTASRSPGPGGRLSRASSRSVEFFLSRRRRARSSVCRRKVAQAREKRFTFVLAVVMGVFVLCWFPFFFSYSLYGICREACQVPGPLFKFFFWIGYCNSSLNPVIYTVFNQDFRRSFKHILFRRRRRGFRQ
Sequence of Dual specificity protein phosphatase 6 (Homo sapiens) (Q16828 whole entry, looked up): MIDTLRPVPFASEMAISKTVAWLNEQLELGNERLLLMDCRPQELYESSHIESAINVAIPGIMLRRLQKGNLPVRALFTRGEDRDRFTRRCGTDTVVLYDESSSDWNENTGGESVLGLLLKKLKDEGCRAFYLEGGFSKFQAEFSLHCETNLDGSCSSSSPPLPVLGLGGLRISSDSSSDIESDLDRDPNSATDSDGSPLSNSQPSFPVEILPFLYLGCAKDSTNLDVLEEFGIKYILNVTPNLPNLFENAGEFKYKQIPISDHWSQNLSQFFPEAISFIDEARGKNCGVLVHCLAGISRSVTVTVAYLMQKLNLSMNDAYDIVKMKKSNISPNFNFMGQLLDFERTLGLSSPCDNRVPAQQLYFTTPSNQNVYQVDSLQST

Broadly, the inhibition is the change of the read-out against control, counted positive when it falls. On to `CCCCC(C(=O)O)C(C)CC(=O)Nc1cccc(C(=O)O)c1` (centres undefined), for which the cell count in experiment [1] stood at 630. Moreover, the inhibition in [1] was -4.4% (inactive); in [2] it was -102% (inactive); in experiment [4] it was 18.6% (inactive); in experiment [9], 0.959% (inactive). The nuclei count in experiment [2] came out at 176%. In addition, the z-score in experiment [3] (setting [10]) is 0.159; in [3] (setting [11]), -1.73; in experiment [3] (setting [12]), 0.323. Also, the fluorescence slope in experiment [5] was -0.486 (inactive). Besides, in experiment [6], the NADPH fluorescence slope is -0.000152 (inactive). In addition, the slope in experiment [7] is 0.00384 (inactive). Further, in [8], the outcome was inactive.

`CCOC(=O)CSc1nc(C)c(C(C)=O)cc1C#N`: in experiment [1], the cell count came to 623. The inhibition is -18.6% (inactive) in [1], -0.7% (inactive) in experiment [2], -0.624% (inactive) in experiment [4] and 43.9% (inactive) in experiment [9]. In experiment [2], this molecule registered a nuclei count of 147%. For the same molecule, the z-score in experiment [3] (setting [10]) was -0.31; in experiment [3] (setting [11]), -1.06; in experiment [3] (setting [12]), -1.5. Moreover, the fluorescence slope in [5] is -0.403 (inactive). Moreover, the NADPH fluorescence slope in experiment [6] was -1.7e-05 (inactive). Moreover, the slope in [7] was 0.00581 (inactive). The molecule was classed as inactive in experiment [8].

In the case of `CCCCOc1cccc(-c2nnc(N)s2)c1`, the cell count in experiment [1] stood at 629. For the same molecule, the inhibition is -13.6% (inactive) in [1], 29.1% (inactive) in [2], -13.3% (inactive) in [4] and -2.21% (inactive) in experiment [9]. In [2], the nuclei count came out at 161%. Further, the values for the z-score in experiment [3] (setting [10]), in [3] (setting [11]) and in experiment [3] (setting [12]) were -0.391, 0.503 and -0.82, respectively. Also, the fluorescence slope in experiment [5] is -0.395 (inactive). Moreover, the NADPH fluorescence slope in [6] was -4.2e-05 (inactive). For the same molecule, the slope in [7] was 0.00766 (inactive). For the same molecule, in experiment [8], the call was inactive.

Regarding `O/N=C(\c1ccc2c(c1)OCCO2)C1CCCCC1`, in [1], the cell count came out at 483. Moreover, the inhibition in [1] was -8.4% (inactive); in experiment [2], 0.8% (inactive); in experiment [4], -1.98% (inactive); in experiment [9], 124% (active). In addition, the nuclei count in experiment [2] was found to be 88.1%. Further, the z-score is -0.525 in [3] (setting [10]), -0.257 in experiment [3] (setting [11]) and 1.15 in experiment [3] (setting [12]). Further, the fluorescence slope in experiment [5] is -0.497 (inactive). Besides, in experiment [6], the NADPH fluorescence slope was -3.9e-05 (inactive). The slope in experiment [7] is 0.00548 (inactive). Besides, in experiment [8], the result was inactive.

For the molecule `COc1ccc(-c2c3c([nH]c(=S)c2C#N)CCC3)cc1`, the cell count in [1] was 527. In addition, the inhibition in experiment [1] was -5.1% (inactive); in experiment [2] it was -113% (inactive); in experiment [4], 2.46% (inactive); in experiment [9], -1.44% (inactive). In experiment [2], the nuclei count is 192%. The z-score in experiment [3] (setting [10]) is -0.0351; in [3] (setting [11]) it was 1.87; in [3] (setting [12]), 0.16. In experiment [5], the fluorescence slope was -0.314 (inactive). For the same molecule, in experiment [6], the NADPH fluorescence slope is -4.4e-06 (inactive). Also, the slope in experiment [7] was 0.00379 (inactive). Also, the call in experiment [8] was inactive.

Consider `COC(=O)c1ccc(Oc2nc3ccccc3n3c(C)nnc23)cc1`, for which the cell count in [1] came out at 328. The inhibition was -6.8% (inactive) in experiment [1], -57.8% (inactive) in [2], 24.7% (inactive) in [4] and 27% (inactive) in experiment [9]. The nuclei count in experiment [2] is 74%. For the same molecule, the z-score in experiment [3] (setting [10]) was 0.524; in experiment [3] (setting [11]), 1.04; in [3] (setting [12]) it was -0.937. In addition, the fluorescence slope in [5] is -0.434 (inactive). Moreover, the NADPH fluorescence slope in [6] was -1.9e-05 (inactive). Also, the slope in experiment [7] is 0.00622 (inactive). Moreover, the molecule was called inactive in [8].

`COc1cccc(-c2nnc3sc(-c4ccco4)nn23)c1`: in [1], the cell count was 467. In addition, the inhibition in experiment [1] was -4% (inactive); in experiment [2], 3.6% (inactive); in experiment [4], 8.31% (inactive); in experiment [9], 38.1% (inactive). This molecule also came in with a nuclei count in [2] of 105%. The z-score was 1.05 in [3] (setting [10]), -0.932 in experiment [3] (setting [11]) and -0.641 in experiment [3] (setting [12]). Besides, the fluorescence slope in experiment [5] was -0.463 (inactive). In addition, the NADPH fluorescence slope in experiment [6] was 1.3e-05 (inactive). Also, in experiment [7], the slope was 0.00496 (inactive). In experiment [8], the outcome was “active; weak signal in gallbladder and intestine”.

Turning to `CCCCn1c(C)cc2cc(O)ccc21`, the cell count in experiment [1] turned out to be 320. Moreover, the inhibition was -9.2% (inactive) in [1], -73.6% (inactive) in experiment [2], -8.76% (inactive) in experiment [4] and -7.64% (inactive) in [9]. This molecule yielded a nuclei count in experiment [2] of 154%. The z-score is -1.22 in experiment [3] (setting [10]), 2.41 in [3] (setting [11]) and 1.37 in experiment [3] (setting [12]). For the same molecule, in experiment [5], the fluorescence slope is -0.432 (inactive). The NADPH fluorescence slope in experiment [6] is -0.000136 (inactive). The slope in [7] is 0.00664 (inactive). In addition, the molecule was classed as inactive in [8].

Regarding `O=c1c(F)cn(C2CCCO2)c(=O)n1Cc1ccccc1Cl` (centres undefined), the cell count in experiment [1] was found to be 614. The inhibition in experiment [1] is 1.6% (inactive); in [2], 11.4% (inactive); in [4] it was 0.671% (inactive); in [9], 4.11% (inactive). In experiment [2], this molecule had a nuclei count of 203%. Further, the z-score in experiment [3] (setting [10]) came to 0.269; in experiment [3] (setting [11]), 0.415; in [3] (setting [12]), 0.187. Also, the fluorescence slope in experiment [5] is -0.534 (inactive). Moreover, the NADPH fluorescence slope in experiment [6] was -7.3e-05 (inactive). In addition, the slope in [7] is 0.00591 (inactive). The molecule was called inactive in experiment [8].

Regarding `CCOC(=O)COc1ccc(Oc2nc(C)cc(OC)n2)nn1`, the cell count in experiment [1] was found to be 443. Further, the inhibition in [1] was -4.6% (inactive); in experiment [2], -136% (inactive); in experiment [4], 0.671% (inactive); in experiment [9], 9.9% (inactive). The nuclei count in [2] is 152%. In addition, the z-score in experiment [3] (setting [10]) was 0.693; in experiment [3] (setting [11]), -0.0792; in experiment [3] (setting [12]) it was 0.257. The fluorescence slope in experiment [5] is -0.417 (inactive). Also, the NADPH fluorescence slope in experiment [6] was -8.4e-05 (inactive). For the same molecule, in [7], the slope was 0.00639 (inactive). Besides, in experiment [8], the call was inactive.

In the case of `Fc1ccc2[nH]c3c(N4CCN(C5CCCCC5)CC4)ncnc3c2c1`, in [1], the cell count amounted to 501. Moreover, the inhibition in [1] is -4.2% (inactive); in experiment [2], -68.6% (inactive); in [4], -6.48% (inactive); in [9], 128% (active). The nuclei count in experiment [2] was found to be 153%. The z-score was -1.35 in experiment [3] (setting [10]), 0.234 in experiment [3] (setting [11]) and 1.42 in experiment [3] (setting [12]). Also, the fluorescence slope in experiment [5] is -0.152 (inactive). In addition, the NADPH fluorescence slope in experiment [6] was -1.9e-06 (inactive). Moreover, the slope in experiment [7] is 0.00383 (inactive). In experiment [8], the result was inactive.

Consider `O=C(C1=C(O)C(=O)N(CCN2CCOCC2)C1c1cccnc1)c1cc2ccccc2o1` (centres undefined), for which, in experiment [1], the cell count was 451. Moreover, the inhibition in experiment [1] is 4.1% (inactive); in experiment [2], -45.7% (inactive); in experiment [4], 15% (inactive); in [9], -5.22% (inactive). This molecule also showed a nuclei count in experiment [2] of 168%. In addition, the z-score was -0.44 in [3] (setting [10]), 2.22 in experiment [3] (setting [11]) and 0.434 in experiment [3] (setting [12]). Further, the fluorescence slope in experiment [5] is -0.41 (inactive). Besides, in [6], the NADPH fluorescence slope is -6.5e-05 (inactive). The slope in experiment [7] is 0.00612 (inactive). Besides, the molecule was classed as inactive in experiment [8].

Consider `Fc1ccccc1-c1nc(N2CCCCC2)c2ccccc2n1`, for which the cell count in experiment [1] worked out at 364. The inhibition in [1] was -8.4% (inactive); in experiment [2] it was -149% (inactive); in [4], 6.04% (inactive); in experiment [9] it was 140% (active). The nuclei count in [2] is 173%. Besides, the z-score in [3] (setting [10]) was 1.66; in experiment [3] (setting [11]), 0.183; in experiment [3] (setting [12]) it was -1.27. Also, the fluorescence slope in experiment [5] is -0.447 (inactive). Besides, the NADPH fluorescence slope in experiment [6] was -5.7e-06 (inactive). Besides, the slope in experiment [7] was 0.00522 (inactive). Further, the outcome in [8] was inactive.

The values are drawn from PubChem BioAssay.
